From PubChem BioAssay
HSP90 inh = inhibitors of HSP90 luciferase refolding in rabbit reticulocyte lysate; luciferase refolding luminescence, 3 h; inhibition, % at 5.6 µM; hit rate 0.91% among 290,000;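 active means inhibition above the screen-wide mean plus 3 SD, computed separately per campaign, cut at about 16% in these data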;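 further: 0% = DMSO wells and 100% = 60 µM geldanamycin wells; inhibitors lower the luminescence because luciferase stays unfolded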
HSF-1 act = increases HSF-1 driven luciferase reporter signal; NIH3T3-HGL HSF-1 luciferase reporter, MG132, 8 h; 100% = twice DMSO control signal; activation, % at 9 µM; hit rate 1.7% among 300,000; AID 504408;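 active means mean replicate activation of at least 50% with a set share of replicates each reaching 50%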;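 further: 0% = median of the neutral control wells and 100% = twice that signal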
HCV NS3 hel inh = blocks Hepatitis C virus NS3 helicase unwinding; NS3 helicase DNA unwinding, Cy5 molecular beacon fluorescence; inhibition, % at 10.9 µM; hit rate 0.56% among 290,000;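 active means inhibition above the mean of all tested compounds plus 3 SD, set per campaign, cut at about 35% in these data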;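 further: 0% = DMSO wells and 100% = thioflavine S control wells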
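test system = hepatitis C virus NS3 helicase domain fragment enzyme | reagent = annealed dual-labelled DNA beacon duplex, ATP-started | times = 1 h at 25 °C | detection = Cy5 fluorescence, 0 and 60 min reads | read-out basis = percent inhibition from t60/t0 fluorescence ratio | control set = DMSO and thioflavine S | replication = one well per compound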
HSF1 inh = HSF1 inhibition; AID 2098; hit rate 0.77% among 300,000; NIH3T3-HGL HSE-luciferase, MG132-induced, luminescence 8 h; hits give low values; activity change, negative = inhibition, % at 7.5 µM (by protocol);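 active means more than half of replicate wells show activity change below -50%, luminescence cut by over half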;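 further: luciferase reports HSF-1 transcriptional activity via heat shock element; 0% = median of DMSO wells and -100% = zero luminescence signal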
Hep lipid drop = hepatic lipid droplet formation modulation; AML12 mouse hepatocytes, oleate lipid droplets, BODIPY imaging; inhibition, % at 6.5 µM; hit rate 0.4% among 240,000;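 active means lipid droplet intensity inhibited by at least 50%, with more than 500 cells counted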
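Material – mouse AML12 hepatocyte cell line, fixed after treatment · Compound dosing – one dose, 6.5 µM compound · Times – compound with oleate, overnight · Measured by – Image-based BODIPY and DAPI two-channel analysis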
* marks the source's active call; other numbers are inactive results; ? = inconclusive; · = no result given. In the library only some 3.8% were active in any assay of this set; here they are far more common.

SMILES	HSP90 inh	HSF-1 act	HCV NS3 hel inh	HSF1 inh	Hep lipid drop
Cc1ccc(C)c(S(=O)(=O)N2CCCCC2CCNC(=O)C(=O)NCCc2ccco2)c1 (stereo not drawn)	·	54*	·	20	·
CCOc1ncccc1C(=O)OCC(=O)Nc1cc(S(=O)(=O)N2CCOCC2)ccc1C	3	7	-8	-10	4
CCc1ccc(C(=O)/C=C/c2ccc([N+](=O)[O-])o2)cc1	2	155*	23	124	14
Cc1cc(C)c2nc(C(F)(F)F)c(C#N)c(N)c2c1	-3	-68	-1	-62*	10
O=C(Nc1c(S(=O)(=O)c2ccc(Cl)cc2)csc1Br)c1ccccc1Cl	3	54*	1	8	-3
OCCNC(=S)Nc1cccc(Cl)c1Cl	-3	-6	-2	-6	-6
CCc1ccc(S(=O)(=O)/N=C2\C=CC(=O)c3ccccc32)cc1	1	-47	16	-41	1
CCC(=O)Nc1cccc(NC(=S)NC(=O)c2ccc(C)cc2)c1	-4	35	1	14	9
CC(=O)Oc1ccc2cc(-c3nc4ccccc4n3C)c(=O)oc2c1	-3	9	0	10	·
CCN1C(=O)[C@H]2[C@@H](c3ccc(C)cc3)N3C(=O)N(c4ccc(OC)cc4)C(=O)[C@@]3(C)[C@H]2C1=O	-1	0	-5	-5	·
O=c1c(-c2ccc3c(c2)OCCO3)coc2cc(O)cc(O)c12	2	71*	1	26	15
CC(C)Oc1ccc(S(=O)(=O)N2CCCCC2)cc1NC(=O)C1CSC2(C)CCC(=O)N12 (stereo not drawn)	·	-2	·	0	·
COC(=O)c1nn(-c2cccc(C(F)(F)F)c2)c(=O)cc1Sc1ccccn1	-4	-65	-1	-52*	·
C=CCn1c(SCC(=O)NC23CC4CC(CC(C4)C2)C3)nc2cc(C(=O)O)ccc2c1=O	-3	-9	13	-7	7
COc1cc(N/C(N)=N/c2nc(C)cc(C)n2)cc(OC)c1	1	6	-9	-4	-5
Nc1nnnn1/N=C/C(Br)=C/c1ccccc1	1	252*	3	188	·
Cc1ccc(C(=O)N/N=C/c2ccc([N+](=O)[O-])s2)cc1	4	-72	8	-70*	·
O=[N+]([O-])c1cccc(/C=N/Nc2nc(NCc3ccccc3)nc(N3CCOCC3)n2)c1O	2	-39	-9	-27	-10
COc1cc([C@@H]2c3cc4c(cc3[C@H](O)[C@H]3COC(=O)[C@H]23)OCO4)cc(OC)c1OC	3	-74	-3	-69*	?
COC1CCCN(C(=O)c2ccc(OC3CCN(CCc4ccccc4)CC3)cc2)C1 (stereo not drawn)	-2	-77	0	-74*	-10
NC(=O)N/N=C/c1cccc(OCc2ccc(F)cc2)c1	-2	-78	22	-74*	9
Cc1ccc(NC(=O)N2CCC(c3ccccc3)C2)cc1C (stereo not drawn)	4	62*	7	38	6
Cc1ccc(O)c(NC(=O)c2noc(C(C)C)c2[N+](=O)[O-])c1	-4	73*	-13	55	4
CC(C)(C)c1ccc(NC(=O)Nc2ccc(F)cc2)cc1	-1	57*	8	30	-3
O=C(Nc1ncccc1O)c1ccc(Oc2ccccc2)cc1	13	88*	7	47	23
SMILES	HSP90 inh	HSF-1 act	HCV NS3 hel inh	HSF1 inh	Hep lipid drop
NS(=O)(=O)c1ccc(CCNC(=O)c2cc(-c3ccccc3)nc3ccccc23)cc1	-5	64*	13	21	-2
Cc1cccc(NC(=O)c2cccc(NC(=O)c3ccco3)c2)c1C	·	-2	·	5	·
CCOC(=O)c1sc(NC(=O)c2ccc(OC(C)=O)cc2)nc1C	6	·	13	·	26
CC(C)CNS(=O)(=O)c1ccc(CCC(=O)Nc2ccc3c(c2)OCO3)cc1	17*	-18	-4	2	10
N/C(=N\OC(=O)c1ccoc1)c1ccc(Br)cc1	5	69*	-6	30	-4
CCOC(=O)COc1ccccc1/C=C\[N+](=O)[O-]	-2	-66	4	-61*	-28
O=C(CCNS(=O)(=O)c1cccc2nsnc12)NCc1cccs1	11	-83	1	-80*	3
Cc1ccc(C2NC(=O)c3ccccc3N2)s1 (stereo not drawn)	4	67*	25	46	-84
Cc1ccc(Cn2c(C3CCCN3c3nc(-c4cc(Cl)c(N)c(Cl)c4)cs3)nc3cc(Cl)c(Cl)cc32)cc1 (stereo not drawn)	·	-49	·	-40	·
CCOc1ccccc1CN1CCNC(=O)C1CC(=O)NCc1nccn1CC (stereo not drawn)	-2	67*	-9	20	-1
Nc1ccc(C(=O)N/N=C/c2cn(Cc3ccccc3F)c3ccccc23)cc1	-2	15	6	-6	-32
CSc1nc(C=Nc2ccccc2Cl)c(O)n1Cc1cccc(Cl)c1	1	8	29	-2	-6
O=c1[nH][nH]c(-c2ccccc2O)c1C(C[N+](=O)[O-])c1ccccc1 (stereo not drawn)	-1	228*	8	165	17
CC1CC(C)CN(C(=O)CSc2nnc(N)s2)C1 (stereo not drawn)	3	2	18	4	3
CCc1ccc(N(C(=O)c2snc(C(N)=O)c2N)C(C(=O)NCCC(C)C)c2c[nH]c3ccccc23)cc1 (stereo not drawn)	1	57*	2	14	·
CC(=O)Nc1ccc(S(=O)(=O)NCc2ccc(C(=O)NCc3ccc4c(c3)OCO4)cc2)cc1	3	-72	-4	-62*	-7
COCC(=O)Nc1ccc2c(c1)OCC(=O)N2Cc1ccc(C)cc1	3	20	-5	11	6
O=C(Cn1c(=O)oc2ccc(Cl)cc21)Nc1ccon1	-2	-3	-3	0	4
O=C(Nc1ccc(Oc2ccccc2)nc1)C1CCCCN1Cc1ccc(OCCO)cc1 (stereo not drawn)	-5	3	-10	0	7
Cc1ccc(S(=O)(=O)N2CCN(C(=O)C3CCN(C(=O)c4ccccc4C)CC3)CC2)cc1C	-2	0	3	3	-8
COc1ccccc1-c1nnc(SC2CCc3ccccc3NC2=O)s1 (stereo not drawn)	-1	-63	-4	-52*	-5
O=C(Nc1ccc(Cl)c(Cl)c1)c1ccc(Cn2cc(Cl)cn2)cc1	-1	72*	-8	40	7
CCOc1ncccc1C(=O)OCc1cc(=O)oc2c(C)c(C)ccc12	-4	7	7	-2	·
COc1cc(NC(=O)C2CCN(c3cnccn3)CC2)cc(OC)c1OC	6	-10	-2	-7	-14
O=C(/C=C/c1ccc(Cl)c(Cl)c1)NC1=NCCS1	0	54*	15	25	11
SMILES	HSP90 inh	HSF-1 act	HCV NS3 hel inh	HSF1 inh	Hep lipid drop
Cc1ccc(/C=N/N2C(=O)c3ccccc3NC2c2ccc(C)cc2)cc1 (stereo not drawn)	-2	55*	-4	29	3
CCN1/C(=N\N)c2cccc3cccc1c23	1	-10	16	-5	15
CC(C)(C)N(NS(=O)(=O)c1ccc(F)cc1)c1ccccc1	1	57*	-7	3	-18
O=C(c1cccc(S(=O)(=O)N2CCN(c3ccc(F)cc3)CC2)c1)N1CCCC(C(F)(F)F)C1 (stereo not drawn)	·	-13	·	2	·
Cc1cc(-c2ccc(C)c(S(=O)(=O)NCCC(C)N3CCCCCC3)c2)on1 (stereo not drawn)	1	-73	-8	-67*	-21
COc1cccc(-c2nnn(CC(=O)N(CC(C)C)C3CCS(=O)(=O)C3)n2)c1 (stereo not drawn)	·	-1	·	-4	·
